The entries come from a sample that favours hits as a whole.
L major viab: reduces viability of Leishmania major promastigotes. resazurin fluorescence viability. inhibition, % at 10 µM. 200,000 tested, 9% active. AID 1063; in the data active means inhibition above about 50%;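 further: promastigotes grown with compound for 44 hours at 28 °C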
MPTP inh: permeability transition pore inhibition; isolated mouse mitochondria, Ca2+ swelling absorbance, 30 min; inhibition, % at 10 µM; 360,000 tested, 1.4% active;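 active means inhibition of 50% or more, scaled per plate between neutral and stimulator controls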
T cruzi inh: blocks replication of Trypanosoma cruzi | T. cruzi beta-gal in NIH3T3, luminescence, 90 h | 300,000 tested, 1.4% active | AID 1885 | inhibition, % (concentration not given with the values);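 active means mean inhibition across valid replicates above about 55%, limit read from the data; inconclusive means mean below that limit but half or more replicates reach it; inactive means mean below it, under half of replicates reach it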;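 further: signal also drops with host cell toxicity which is not excluded here; higher percent means less beta-gal luminescence so fewer parasites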
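Incubation – ≥90 h infection period, 3 h prior cell attachment · System – NIH/3T3 fibroblasts plus reporter T. cruzi · Doses – compound pinned at 50 nL/well, DMSO · Read-out basis – percent inhibition of parasite-derived β-gal signal · Signal – luminescent β-galactosidase signal after 60 min lysis · Also added – 5000 T. cruzi trypomastigotes/well · Medium – Low-serum DMEM with 2% FBS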
Lipid droplet: hepatic lipid droplet formation modulation | AID 1656 | inhibition, % at 6.5 µM | 240,000 tested, 0.4% active | AML12 mouse hepatocytes, oleate lipid droplets, BODIPY imaging;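 active means lipid droplet intensity inhibited by at least 50%, with more than 500 cells counted; inconclusive means wells with under 300 cells, treated as cytotoxic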
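material = mouse AML12 hepatocyte cell line, fixed after treatment | also added = 100 µM oleic acid challenge | doses = compound at 6.5 µM only | schedule = overnight exposure | technique = Image-based BODIPY and DAPI two-channel analysis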
DTT redox prof: compounds producing H2O2 with reducing agent – biochemical, NIH compound library profiling, artefact control for MLSCN library redox annotation, primary screen. DTT-dependent redox cycling H2O2, phenol red/HRP absorbance; 100% = 100 µM peroxide control, 0% = buffer. activation, % at 10 µM. 200,000 tested, 0.03% active;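 active means activation of at least 50% relative to the plate's high and low controls in the primary single-dose screen; inactive means activation below 50%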;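 further: compound incubated with DTT at 0.8 mM final as the reducing agent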
Large screens that a line does not name were inactive.

C/C(=C\C(=O)c1ccccc1)Nc1ccc(N2CCOCC2)cc1	T cruzi inh 64.2 (no result: Lipid droplet)
CC1CCN(CC(=O)Nc2ccc(S(=O)(=O)N3CCCCC3)cc2)CC1	none (no result: L major viab, DTT redox prof)
CC(C)N1CCN(S(=O)(=O)c2ccccc2)CC1	none (no result: L major viab, DTT redox prof)
CCS(=O)(=O)c1ccc(N=Nc2ccc(O)c3ncccc23)c(OC)c1	L major viab 100
O=C(NCC(c1ccc(F)cc1)N1CCOCC1)c1ccc([N+](=O)[O-])o1 (stereo unspecified)	none (no result: L major viab, T cruzi inh, Lipid droplet, DTT redox prof)
O=C(Nc1ccc(N2CCOCC2)cc1)c1cccc(S(=O)(=O)N2CCCCC2)c1	L major viab 97.9
CC1CCN(C(=O)C2CCCN2S(=O)(=O)c2ccc(Cl)cc2)CC1 (stereo unspecified)	none (no result: L major viab, DTT redox prof)
Cn1cnc(S(=O)(=O)Nc2ccc(OC(F)(F)F)cc2)c1	none
Cc1cc(C)n(C(C[N+](=O)[O-])c2ccc(Cl)cc2)n1 (stereo unspecified)	L major viab 100.3
O=C(COC(=O)c1cccc(NC(=O)c2ccco2)c1)c1ccc(Br)cc1	L major viab 98.7 (no result: Lipid droplet)
Cn1c(=O)c2c(n(C)c1=O)n(C)c(=O)n2C	none (no result: L major viab, T cruzi inh, Lipid droplet, DTT redox prof)
O=C(Nc1ccncc1)c1cccc(S(=O)(=O)N2CCCC2)c1	none (no result: L major viab, DTT redox prof)
CC1=CC(C)(C)Nc2ccc(OC(=O)CN3C(=O)c4cccc5cccc(c45)C3=O)cc21	L major viab 95.0 (no result: Lipid droplet)
COc1ccc(CN2CCN(c3ccccn3)CC2)c(OC)c1	none (no result: Lipid droplet)
O=C(NCCCN1CCOCC1)c1sc2cc(Cl)ccc2c1Cl	L major viab 92
Cc1[nH]n2c(=O)c3c(nc2c1-c1ccccc1)CCCC3	L major viab 99 (no result: Lipid droplet)
NS(=O)(=O)c1cccc(NS(=O)(=O)c2ccc(/C=C/C(=O)O)cc2)c1	none (no result: L major viab, DTT redox prof)
CC1CC2=C(NC(=S)NC2c2cccc(F)c2)/C(=C/c2cccc(F)c2)C1 (stereo unspecified)	T cruzi inh 58.6
O=C(Nc1nccs1)c1cccc(N2C(=O)C3C4C=CC(C4)C3C2=O)c1 (stereo unspecified)	L major viab 51 (no result: DTT redox prof)
Cc1ccc2nc3c(c(N)c2c1)CCN3c1ccccc1	L major viab 89.4 (no result: Lipid droplet)
Cc1cc(C)c(C#N)c(SCC(=O)Nc2nnc(-c3ccccc3)s2)n1	T cruzi inh 55.0
O=C(CN1CCCCCCC1)N/N=C/c1ccc(F)c(F)c1	L major viab 97
Cc1ccc(-c2c[n+](CC(=O)Nc3ccc(C)cc3C)c3n2CCC3)cc1	none (no result: L major viab, DTT redox prof)
C[n+]1ccc(C(=O)N/N=C/c2ccco2)cc1	none
Cc1onc(-c2ccccc2)c1C(=O)N(CC(C)C)c1c(N)n(CC(C)C)c(=O)[nH]c1=O	none (no result: L major viab, T cruzi inh, Lipid droplet, DTT redox prof)
COc1cc(/C=N/N=C(N)N)ccc1OCc1ccccc1Cl	L major viab 101, T cruzi inh 55
O=C(CSc1nnc(-c2cccs2)n1Cc1ccccc1)NCc1ccc2c(c1)OCO2	none
CCOc1cc(CNCCc2ccc(S(N)(=O)=O)cc2)ccc1OCC(=O)NC(C)(C)C	none (no result: T cruzi inh)
Cc1ccc(NC(=O)CN(c2ccc(Cl)cc2)S(=O)(=O)c2cc([N+](=O)[O-])ccc2Cl)c(C)c1	L major viab 98.3, T cruzi inh 58.8 (no result: Lipid droplet)
CCOC(=O)c1ccc(NC(=S)N2CCN(C)CC2)cc1	none (no result: L major viab, DTT redox prof)
CS(=O)(=O)c1nc(-c2ccco2)cc(C(F)(F)F)n1	T cruzi inh 54.9 (no result: MPTP inh, Lipid droplet)
CC(C)C[C@H](NC(=O)C1CCN(S(=O)(=O)c2ccccc2)CC1)C(=O)NCc1ccccn1	none (no result: L major viab, DTT redox prof)
Cc1[nH]c2c(ccc3cccnc32)c1C	none (no result: L major viab, DTT redox prof)
COc1ccc(N(CC(=O)NCCC2=CCCCC2)S(=O)(=O)c2ccc(C)cc2)cc1	T cruzi inh 62 (no result: MPTP inh)
CC(NC(=O)COC(=O)c1ccc(Br)o1)c1ccccc1 (stereo unspecified)	none (no result: L major viab, T cruzi inh, Lipid droplet, DTT redox prof)
O=C(C(=O)N1CCC(Cc2ccccc2)CC1)c1cccc(Br)c1	none (no result: L major viab, T cruzi inh, Lipid droplet, DTT redox prof)
COc1cc(SC)ccc1C(=O)Nc1ncc(C)s1	L major viab 66.5
COc1ccc(S(=O)(=O)NC(Cc2ccccc2)C(=O)O)cc1 (stereo unspecified)	none (no result: L major viab, Lipid droplet, DTT redox prof)
O=C1C2CC=C(Cl)CC2C(=O)N1CCc1c[nH]c2ccccc12 (stereo unspecified)	none
O=C(COC(=O)c1c2c(nc3ccccc13)/C(=C/c1ccco1)CC2)NC1CCCC1	L major viab 89.1
N#C/C(=N\Nc1ccccc1)C(N)=S	none (no result: L major viab, DTT redox prof)
COc1ccc(C(=O)NNc2ccccc2)cc1OC	L major viab 56.5 (no result: Lipid droplet)
CC(C)Cc1ccc(CN2CCCC(NC(=O)CCn3cnnn3)C2)cc1 (stereo unspecified)	T cruzi inh 56 (no result: L major viab, DTT redox prof)
COc1ccccc1OCCCCNCCO	none
C/C(N)=C(/C#N)C(=O)COC(=O)c1cc(S(=O)(=O)N2CCCCC2)ccc1C	L major viab 71
CC1CCN(CCCNC(=O)c2cc3c(Cl)nc4ccccc4c3s2)CC1	L major viab 100, T cruzi inh 56
Oc1[nH]c2c(Cl)cc(Cl)cc2c1N=NC(=S)NCC1CCCO1 (stereo unspecified)	L major viab 98
CC(CSc1nc2ccccc2s1)Cn1c(N2CCCC2)nc2c1c(=O)[nH]c(=O)n2C (stereo unspecified)	L major viab 52
CCOc1ccc2nc(N/C(N)=N/C(=S)Nc3cccc(C)c3)nc(C)c2c1	L major viab 60 (no result: Lipid droplet)
CCCCC1CCC(C(=O)Nc2ccccc2N2CCOCC2)CC1 (stereo unspecified)	none (no result: L major viab, T cruzi inh, Lipid droplet, DTT redox prof)
O=C(Nc1ccccc1Br)c1cc(=O)c2ccccc2o1	none (no result: L major viab, DTT redox prof)
CC(CNC(=O)c1cccs1)c1ccc([N+](=O)[O-])cc1 (stereo unspecified)	none
CCOC(=O)[C@]12CCC=C1N(Cc1ccccc1)C(=O)[C@H](CC(=O)NCCC(C)C)C2	none (no result: L major viab, T cruzi inh, Lipid droplet, DTT redox prof)
CCC(C)N(C)Cc1cccc(C2(O)CCN(S(=O)(=O)c3ccc(F)cc3)CC2)c1 (stereo unspecified)	L major viab 99.9 (no result: Lipid droplet)
Cc1ccccc1S(=O)(=O)Cc1ccc(C(=O)NCCCN2CCN(C)CC2)o1	none (no result: Lipid droplet)
NS(=O)(=O)c1ccc(CNC(=O)/C=C/c2cccc([N+](=O)[O-])c2)cc1	none (no result: L major viab, Lipid droplet, DTT redox prof)
O=[N+]([O-])c1ccc(N2CCN(S(=O)(=O)c3ccc(Cl)c(Cl)c3)CC2)cc1NCCN1CCOCC1	T cruzi inh 56
COc1ccc([N+](=O)[O-])cc1NC(=O)Cc1ccc(Cl)cc1	none
Cc1cc(C(=O)NCc2ccco2)c2ccccc2n1	none
O=C(NC1CCCCC1)C(c1ccc(F)cc1)N(Cc1ccccc1)C(=O)CN1C(=O)c2ccccc2S1(=O)=O (stereo unspecified)	L major viab 58.4
CCOC(=O)c1ccc(NC(=O)[C@@H]2CCC(=O)N2C2OC(=O)c3c2ccc(OC)c3OC)cc1 (stereo partly specified)	none (no result: L major viab, T cruzi inh, Lipid droplet, DTT redox prof)
CCN1CCc2c(sc(NC(=O)c3cc4ccccc4cc3OC)c2C(N)=O)C1	T cruzi inh 58.4 (no result: L major viab, DTT redox prof)
CCCCNCCOCCOc1ccc(Cl)cc1Br	L major viab 100
COc1ccccc1N1CCN(CC(=O)Nc2ccc(CN3CCCCC3)cc2)CC1	L major viab 64 (no result: Lipid droplet)

Screening data from PubChem BioAssay.
